Measurements reported in PubChem BioAssay AID2170 (The Scripps Research Institute Molecular Screening Center, 2009).
The whole screen tested about 2,400 compounds, of which about 660 (28%) were called active. The list is a sample of the results. A number with no mark means an inactive call.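 The calls were made as follows: active = mean inhibition over replicate wells above the hit cutoff set for the earlier primary screen (cut at about 29% in these data); inactive = the rest.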

Test system: M18 aspartyl aminopeptidase (Plasmodium falciparum 3D7)
Experiment: PfM18AAP inhibitors, malaria aminopeptidase, confirmation, biochemical, QFRET, recombinant enzyme, triplicate (AID 2170);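 also: 0% = median of test compound wells and 100% = 2 mM ZnCl2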
Settings: H-Glu-NHMec fluorogenic cleavage, at 7.35 µM, stronger effect = higher value
Procedure, shortened: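 Test system: recombinant P. falciparum M18 aspartyl aminopeptidase; incubation: Enzyme–compound pre-incubation 30 min, substrate reaction 90 min, both 25 °C; detection: fluorescence, excitation 340 nm, emission 450 nm, read at 0 and 90 min; evaluation: percent inhibition from 0–90 min fluorescence gain, scaled between controls; benchmarks: ZnCl2 inhibitor control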

Row | SMILES | inhibition
1 | O=C(N/N=C/c1ccc(O)c(O)c1)C1c2ccccc2Oc2ccccc21 | 37.3% (active)
2 | CN(C)c1ccc(C(CC(=O)O)C(=O)O)cc1 (configuration not stated) | -38.2%
3 | Cc1ccc2nc(-c3cccc(Br)c3)cc(C(=O)Nn3cnnc3)c2c1 | 63.4% (active)
4 | CCCc1nc2ccccc2c(=O)n1/N=C/c1ccc(O)c(O)c1 | 28.4% (active)
5 | S=c1[nH]nc2c3c4c(sc3ncn12)CCCC4 | -11.8%
6 | COc1ccccc1-c1nnc(SCC(=O)Nc2cc(C)on2)o1 | -49.2%
7 | O=C(CSc1ncn[nH]1)Nc1ccnc2ccccc12 | 8.46%
8 | O=C(CN1CCN(c2ccc(O)cc2)CC1)Nc1ccc(-c2ccccc2)cc1 | -14.9%
9 | COc1ccc(N/C=C(\C2OC(=O)c3ccccc32)[N+](=O)[O-])cc1 (configuration not stated) | -36.7%
10 | CC(/C=C/C1(O)C(C)CC(=O)CC1(C)C)OC1OC(CO)C(O)C(O)C1O (configuration not stated) | 11.3%
11 | Oc1ccc(-c2csc(Nc3cccnc3)n2)cc1 | 56.6% (active)
12 | Cc1cccc(NC(=O)c2sc3nc(N4CCOCC4)c4c(c3c2N)CCCC4)c1 | 3.82%
13 | Cn1c(=O)[nH]c(=O)c2c1[nH]c(=S)n2Cc1ccccc1 | 6.35%
14 | Oc1ccc(/C=N/Nc2ccc(C(F)(F)F)cn2)cc1O | 6.58%
15 | CC(OC(=O)c1ccc2noc(-c3ccccc3)c2c1)C(N)=O (configuration not stated) | -28.2%
16 | Cc1ccsc1/C=N/Nc1ccc(Cl)nn1 | -14.8%
17 | Cc1cc(C)nc(Nc2ncn[nH]2)n1 | 71.7% (active)
18 | c1ccc(-c2ccc3c(c2)NC(C2Nc4cc(-c5ccccc5)ccc4O2)O3)cc1 (configuration not stated) | -52.4%
19 | Cc1ccnc(-n2sc3ccccc3c2=O)n1 | 28.8% (active)

Row | SMILES | inhibition
20 | Oc1ccc(N2CCN(C(=S)NCc3ccccc3)CC2)cc1 | -12.9%
21 | Cc1cc(/C=N/Nc2ccc([N+](=O)[O-])cn2)c(C)n1-c1cccc(C(=O)O)c1 | -23.4%
22 | CC1CCN(C(=O)c2ccc3c(c2)NC(=O)CN3)CC1 | -7.91%
23 | Cc1nc2ccc(S(=O)(=O)NCC(=O)O)cc2s1 | 12.5%
24 | O=C1CCCCN1CCCC(=O)N1CCCC(Nc2ccc(F)cc2)C1 (configuration not stated) | -33.7%
25 | O=C(Oc1ccc(Br)cc1C(=S)N1CCOCC1)c1cccc([N+](=O)[O-])c1 | -27.5%
26 | NC(=O)C1CCN(C(=O)/C(=C/c2ccco2)NC(=O)c2ccccc2)CC1 | -45.2%
27 | COc1ccc2c(c1)C(C)=CC(C)(C)N2C(=O)Nc1ccccc1 | -22.9%
28 | CNC(=O)c1c(NC(NC(=O)c2ccco2)C(=O)c2ccc(Cl)cc2)sc2c1CCCC2 (configuration not stated) | -18.7%
29 | Cc1cc([N+](=O)[O-])c(-c2ccc(/C=N/n3cnnc3)o2)cc1Cl | 10.6%
30 | ClC1(Cl)CC1CSc1ncn[nH]1 (configuration not stated) | 11.5%
31 | CC1(C)CC(=O)C/C(=N\NC(=O)c2cccs2)C1 | 3.68%
32 | COc1cccc2cc(-c3cc(=O)oc4cc(C)c(O)cc34)oc12 | -27.8%
33 | O=C(CN1CCN(S(=O)(=O)c2cc(Cl)ccc2Cl)CC1)c1ccc(O)c(O)c1 | 31.5% (active)
34 | COc1c(O)ccc2c1CN1CCc3cc4c(cc3C1C2)OCO4 (configuration not stated) | 9.45%
35 | NC(=O)c1c(Nc2nc3c(F)cccc3s2)sc2c1CCCC2 | -18.3%
36 | N#CCC(=O)N/N=C/c1ccc(SCC(=O)Nc2ccccc2)o1 | -37.9%
37 | Cc1cc(C)nc(NNC2=CC(=O)CC(C)(C)C2)n1 | 44.3% (active)
38 | CNC(=S)NNC(=O)c1ccc(N(C)C)cc1 | 12.2%

Row | SMILES | inhibition
39 | Oc1cccc(/C=N/Nc2ccc(Cl)nn2)c1O | 20.8%
40 | COc1ccc(/C=N/Nc2nc3ccccc3o2)cc1OC | -38.4%
41 | Cc1c(CC(=O)N2CCN(C(=O)C3COc4ccccc4O3)CC2)c(=O)oc2c(O)c(O)ccc12 (configuration not stated) | 32.3% (active)
42 | OCCN1CCN(C(=S)c2ccc(-c3ccccc3)cc2)CC1 | 14.5%
43 | CC(=O)c1ccc(NC(=O)CCc2nnc3ccc(NCc4ccco4)nn23)cc1 | -28.5%
44 | O=c1nc(N/N=C/c2ccco2)cn[nH]1 | 18.9%
45 | O=C(CSC(=S)N1CCOCC1)c1cc(Br)cc(Br)c1O | -45.7%
46 | CCn1c(CNS(=O)(=O)c2ccc(Cl)cc2)n[nH]c1=S | -0.52%
47 | Cc1csc(NC(=O)NC2(C(F)(F)F)Oc3ccccc3O2)n1 | 68.6% (active)
48 | O=C(Nc1cccc([N+](=O)[O-])c1)Nn1cnnc1 | 64.6% (active)
49 | O=C(Cn1c[n+](CC(=O)c2ccc([N+](=O)[O-])cc2)cn1)c1ccc([N+](=O)[O-])cc1 | 14%
50 | COc1cc(S(=O)(=O)Nc2ncn[nH]2)ccc1Cl | 34.1% (active)
51 | CCN(CC)S(=O)(=O)c1cc([N+](=O)[O-])ccc1NNC(=O)Nc1ccccc1 | 25.9%
52 | Cc1ccc(S(=O)(=O)N/N=C\c2cc3c(cc2[N+](=O)[O-])OCO3)cc1 | -7.72%
53 | O=[N+]([O-])c1ccc(N2CCN(c3ccc(O)cc3)CC2)c(Cl)c1 | -3.08%
54 | CC(C)C1N=C2c3ccccc3N=C(SCC(=O)c3ccc(O)c(O)c3)N2C1=O (configuration not stated) | 39% (active)
55 | O=C(CSc1ncn[nH]1)Nc1nsc(-c2ccccc2)n1 | 14.9%
56 | Cc1nccn1CC(=O)N/N=C/c1ccc(O)c(O)c1 | 58.4% (active)
57 | Cc1ccc(NC(=O)c2c(NC(=O)CCC(=O)O)sc3c2CCCCC3)cc1 | -30.8%
